Published values of several laboratories.
Compare with care: the assays were run in different laboratories.
Cell line: HepG2
Observed: cell growth or viability

For CC(C)N(c1ccc(Cl)c(F)c1)c1ccc(NC(=O)CN(C)c2ccccc2N2CCCC2=O)c(F)c1, the CC50 was over 40 µM (ATP luminescence; 48 h).
O=[N+]([O-])c1ccc(Nc2ncnc3ccc(-c4cccc(N5CCOCC5)c4)cc23)cc1C(F)(F)F has a CC50 of over 40 µM (MTT; 48 h).
The CC50 of O=C(Nc1ccncc1)c1cc([N+](=O)[O-])ccc1Cl is reported as 18.1 µM (ATP luminescence; 72 h).
With CO[C@H]1/C=C/O[C@@]2(C)Oc3c(C)c(O)c4c(c3C2=O)C2=NC3(CCN(CC(C)C)CC3)NC2=C(NC(=O)/C(C)=C\C=C\[C@H](C)[C@H](O)[C@@H](C)[C@@H](O)[C@@H](C)[C@H](OC(C)=O)[C@@H]1C)C4=O the CC50 was 170 µM (48 h).
For O=C1C(O)=C([C@H]2CC[C@H](c3ccc(Cl)cc3)CC2)C(=O)c2ccccc21, the CC50 was 9.67 µM (ATP luminescence; 72 h).
For N=C(CC(O)c1ccnc2c1ccc1ccccc12)Nc1ccc(F)cc1 (centres unmarked), the CC50 was 33.3 µM (neutral red).
CCC(C)N(c1ccc(C)cc1)c1ccc(NC(=O)CN(C)c2ccccc2N2CCCC2=O)cc1 (centres unmarked) has a CC50 of over 40 µM (ATP luminescence; 48 h).
For N=C(CC(O)c1cc2cccnc2c2cccnc12)Nc1ccc(F)cc1 (centres unmarked), the CC50 was 265 µM (neutral red; 24 h).
For c1cc(-c2ccc3ncnc(Nc4ncco4)c3c2)nc(N2CCOCC2)n1, the CC50 was 26 µM (MTT; 48 h).
Cc1ccc(Oc2ccc(NC(=O)CNc3ccccc3N3CCCCC3=O)cc2)cc1 has a CC50 of 15 µM (ATP luminescence; 48 h).
With Cc1ccc(Nc2ncnc3ccc(-c4cccc(N5CCOCC5)c4)cc23)cc1 the CC50 was 19 µM (MTT; 48 h).
For CN(CC(=O)Nc1ccc(N(C)c2ccc(Cl)c(Cl)c2)cc1)c1ccccc1N1CCCC1=O, the CC50 was over 40 µM (ATP luminescence; 48 h).
With CN1CCN(c2cccc(-c3ccc4ncnc(Nc5ccc(Cl)c(C(F)(F)F)c5)c4c3)c2)CC1 the CC50 was 15 µM (MTT; 48 h).
N=C(CC(O)c1nc2ccccc2c2ccc(Br)cc12)Nc1ccc(F)cc1 (centres unmarked) gave a CC50 of over 25 µM (neutral red; 24 h).
Clc1ccc(Nc2ncnc3ccc(-c4cccc(N5CCOCC5)c4)cc23)cc1 gave a CC50 of 18 µM (MTT; 48 h).
The CC50 of O=C(CNc1ccccc1N1CCCC1=O)Nc1ccc(Oc2cccc(Cl)c2)cc1 is reported as over 40 µM (ATP luminescence; 48 h).
With CC(=O)OC[C@H]1O[C@@H]([S-])[C@H](OC(C)=O)[C@@H](OC(C)=O)[C@@H]1OC(C)=O.CCP(CC)CC.[Au+] the CC50 was 9.81 µM (ATP luminescence; 72 h).
